{"source": "ChEMBL document CHEMBL3612059", "about": "“Synthesis of 1,2-benzisoxazole tethered 1,2,3-triazoles that exhibit anticancer activity in acute myeloid leukemia cell lines by inhibiting histone deacetylases, and inducing p21 and tubulin acetylation” (Bioorg Med Chem, 2015)", "key": {"[1]": {"tested_on": "MOLM-14", "experiment": "Induction of apoptosis in human MOLM14 cells assessed as early apoptotic cells at 5 uM after 72 hrs by Annexin V-FITC/propidium iodide staining-based flow cytometric analysis (reference value: 7%)", "type": "functional", "how_it_was_run": "(§1)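 100,000 cells per well treated with 2.5, 5.0 or 10 μM for 72 h. Washed in ice-cold Ca/Mg-free PBS, resuspended in 100 μl binding buffer, stained with 5 μl PI plus 3 μl annexin V-FITC for 15 min in the dark, then read immediately by flow cytometry. Quadrants scored as live, early apoptotic, late apoptotic and necrotic.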"}, "[2]": {"tested_on": "MOLM-14", "experiment": "Induction of apoptosis in human MOLM14 cells assessed as necrotic cells at 5 uM after 72 hrs by Annexin V-FITC/propidium iodide staining-based flow cytometric analysis (reference value: 1%)", "type": "functional", "how_it_was_run": "as §1"}, "[3]": {"tested_on": "MV4-11", "experiment": "Induction of apoptosis in human MV4-11 cells assessed as early apoptotic cells at 2.5 uM after 72 hrs by Annexin V-FITC/propidium iodide staining-based flow cytometric analysis (reference value: 7%)", "type": "functional", "how_it_was_run": "as §1"}, "[4]": {"tested_on": "MV4-11", "experiment": "Induction of apoptosis in human MV4-11 cells assessed as early apoptotic cells at 5 uM after 72 hrs by Annexin V-FITC/propidium iodide staining-based flow cytometric analysis (reference value: 7%)", "type": "functional", "how_it_was_run": "as §1"}, "[5]": {"tested_on": "MV4-11", "experiment": "Induction of apoptosis in human MV4-11 cells assessed as necrotic cells at 5 uM after 72 hrs by Annexin V-FITC/propidium iodide staining-based flow cytometric analysis relative to control", "type": "functional", "how_it_was_run": "(§2)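 MV4-11 cells (RPMI, 10 % FBS, 37 °C, 5 % CO2), 100,000 per well, exposed to PTB at 2.5, 5.0 or 10 μM for 72 h. Washed in ice-cold Ca/Mg-free PBS, stained with annexin V-FITC and PI in 1X binding buffer for 15 min in the dark, then read at once by flow cytometry. Necrotic cells are the annexin-negative/PI-positive quadrant.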"}, "[6]": {"tested_on": "MV4-11", "experiment": "Induction of apoptosis in human MV4-11 cells assessed as necrotic cells at 10 uM after 72 hrs by Annexin V-FITC/propidium iodide staining-based flow cytometric analysis relative to control", "type": "functional", "how_it_was_run": "as §2"}, "[7]": {"tested_on": "MOLM-14", "experiment": "Upregulation of p21 protein expression in human MOLM14 cells by Western blot analysis", "type": "functional, cell-based"}, "[8]": {"experiment": "Inhibition of cyclin D protein expression in human MOLM13 cells by Western blot analysis", "type": "functional, cell-based", "conditions": "MOLM-13"}, "[9]": {"target": "Histone deacetylase (Homo sapiens) (UniProt Q13547+O15379+Q9UBN7+Q92769+Q9UQL6+Q8WUI4+Q9BY41+Q96DB2+P56524+Q9UKV0+Q969S8)", "experiment": "Inhibition of HDAC in human MV4-11 cells assessed as increase in acetylation of histone H3 by Western blot analysis", "type": "cell-based", "how_it_was_run": "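MV4-11 cells were treated and histones acid-extracted: Triton buffer, then NaCl buffer, 0.24 M H2SO4 on ice for 2 h, acetone precipitation overnight, Bradford quantitation. Histones (0.5 µg) were run on 4-20 % gradient gels, blotted to PVDF, blocked in 5 % milk and probed overnight at 4 °C with anti-acetyl-histone H3 (1:1000). HRP secondary, ECL detection, total histone H3 as loading control.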"}, "[10]": {"tested_on": "MV4-11", "experiment": "Cytotoxicity against human MV4-11 cells assessed as cell viability after 72 hrs by MTT assay", "type": "functional, cell-based", "conditions": "MV4-11, 72 h", "how_it_was_run": "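MV4-11 cells, 8,000/well, exposed for 72 h to […]. MTT added to 0.5 mg/ml final for 3 h at 37 °C, SDS-HCl solubilization, A570 read. Percent inhibition normalized to diluent controls. Three independent experiments in quadruplicate, mean ± SD.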"}, "[11]": {"tested_on": "MOLM-14", "experiment": "Cytotoxicity against human MOLM14 cells assessed as cell viability after 24 to 96 hrs by MTT assay", "type": "functional, cell-based", "how_it_was_run": "(§3)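 AML cells kept in RPMI with 10 % FBS and 1 % penicillin-streptomycin at 37 °C, 5 % CO₂, mycoplasma-screened. Seeded at 8,000 cells/well across a range of concentrations and read at several times up to 96 h. MTT added to 0.5 mg/ml final for 3 h at 37 °C, formazan dissolved in SDS-HCl, absorbance read at 570 nm. IC50 taken from the dose-response curves.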"}, "[12]": {"tested_on": "MOLM-14", "experiment": "Cytotoxicity against human MOLM14 cells assessed as cell viability measured at 96 hrs by MTT assay", "type": "functional, cell-based", "conditions": "MOLM-14, 96 h", "how_it_was_run": "as §3"}, "[13]": {"tested_on": "MOLM-14", "experiment": "Cell cycle arrest in human MOLM14 cells assessed as accumulation at G2/M phase after 72 hrs by propidium iodide staining-based flow cytometric analysis", "type": "functional", "how_it_was_run": "(§4)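 Cells in RPMI with 10 % FBS at 37 °C, 5 % CO₂; treated up to 72 h, washed in cold PBS, fixed in -20 °C-precooled 70 % ethanol at 4 °C. Stained with 50 µg/ml PI, 1 % Triton X-100 and 20 µg/ml RNase A in PBS, 30 min, 37 °C, dark. Cell-cycle phases read by flow cytometry; three independent experiments, mean ± SD.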"}, "[14]": {"tested_on": "MOLM-14", "experiment": "Cell cycle arrest in human MOLM14 cells assessed as accumulation at sub-G1 phase after 72 hrs by propidium iodide staining-based flow cytometric analysis", "type": "functional", "how_it_was_run": "as §4"}, "[15]": {"tested_on": "MV4-11", "experiment": "Cell cycle arrest in human MV4-11 cells assessed as accumulation at sub-G1 phase after 72 hrs by propidium iodide staining-based flow cytometric analysis", "type": "functional", "how_it_was_run": "as §4"}, "[16]": {"tested_on": "MOLM-14", "experiment": "Cell cycle arrest in human MOLM14 cells assessed as decrease in cells level at G1 phase after 72 hrs by propidium iodide staining-based flow cytometric analysis", "type": "functional", "how_it_was_run": "as §4"}, "[17]": {"tested_on": "MV4-11", "experiment": "Cell cycle arrest in human MV4-11 cells assessed as decrease in cells level at G1 phase after 72 hrs by propidium iodide staining-based flow cytometric analysis", "type": "functional", "how_it_was_run": "as §4"}, "[18]": {"tested_on": "MOLM-13 (Homo sapiens)", "experiment": "Cytotoxicity against human MOLM13 cells assessed as cell viability at 0.25 to 5 uM by MTT assay"}, "[19]": {"tested_on": "MOLM-13 (Homo sapiens)", "experiment": "Induction of apoptosis in human MOLM13 cells assessed as upregulation of cleaved caspase-9 expression after 24 hrs by Western blot analysis"}, "[20]": {"tested_on": "MOLM-13 (Homo sapiens)", "experiment": "Cell cycle arrest in human MOLM13 cells assessed as accumulation at sub-G1 phase after 72 hrs by propidium iodide staining-based flow cytometric analysis"}, "[21]": {"tested_on": "MOLM-13 (Homo sapiens)", "experiment": "Cell cycle arrest in human MOLM13 cells assessed as decrease in cells level at G1 phase after 72 hrs by propidium iodide staining-based flow cytometric analysis"}, "[22]": {"tested_on": "MOLM-13 (Homo sapiens)", "experiment": "Induction of apoptosis in human MOLM13 cells assessed as late apoptotic cells at 5 uM after 72 hrs by Annexin V-FITC/propidium iodide staining-based flow cytometric analysis (reference value: 7%)"}, "[23]": {"tested_on": "MOLM-13 (Homo sapiens)", "experiment": "Induction of apoptosis in human MOLM13 cells assessed as late apoptotic cells at 10 uM after 72 hrs by Annexin V-FITC/propidium iodide staining-based flow cytometric analysis (reference value: 7%)"}, "[24]": {"tested_on": "MOLM-13 (Homo sapiens)", "experiment": "Induction of apoptosis in human MOLM13 cells assessed as late apoptotic cells at 2.5 uM after 72 hrs by Annexin V-FITC/propidium iodide staining-based flow cytometric analysis (reference value: 7%)"}}, "note": "Calls of active or inactive are those of the source. No cut-off for these calls is given here."}
{"smiles": "c1ccc(Oc2ccc(-c3cn(-c4noc5ccccc45)nn3)cc2)cc1", "values": [{"measurement": "Activity", "setting": "[1]", "value": 17, "unit": "%"}, {"measurement": "Activity", "setting": "[2]", "value": 7, "unit": "%"}, {"measurement": "Activity", "setting": "[3]", "value": 9, "unit": "%"}, {"measurement": "Activity", "setting": "[4]", "value": 16, "unit": "%"}, {"measurement": "Activity", "setting": "[5]", "value": 3, "unit": "%"}, {"measurement": "Activity", "setting": "[6]", "value": 5, "unit": "%"}, {"measurement": "Activity", "setting": "[7]", "value": "Active"}, {"measurement": "inhibition", "setting": "[8]", "value": "Dose-dependent effect"}, {"measurement": "inhibition", "setting": "[9]", "value": "Active"}, {"measurement": "IC50", "setting": "[10]", "value": 2000, "unit": "nM"}, {"measurement": "Activity", "setting": "[11]", "value": "Dose-dependent effect"}, {"measurement": "IC50", "setting": "[12]", "value": 2000, "unit": "nM"}, {"measurement": "Activity", "setting": "[13]", "value": "Active"}, {"measurement": "Activity", "setting": "[14]", "value": "Active"}, {"measurement": "Activity", "setting": "[15]", "value": "Active"}, {"measurement": "Activity", "setting": "[16]", "value": "Active"}, {"measurement": "Activity", "setting": "[17]", "value": "Active"}, {"measurement": "Activity", "setting": "[18]", "value": "Dose-dependent effect"}, {"measurement": "Activity", "setting": "[19]", "value": "Dose-dependent effect"}, {"measurement": "Activity", "setting": "[20]", "value": "Active"}, {"measurement": "Activity", "setting": "[21]", "value": "Active"}, {"measurement": "Activity", "setting": "[22]", "value": 26, "unit": "%"}, {"measurement": "Activity", "setting": "[23]", "value": 35, "unit": "%"}, {"measurement": "Activity", "setting": "[24]", "value": 20, "unit": "%"}]}
